The sample as a whole holds a higher share of hits than the screen did.
HUVEC prolif 384: human endothelial cell proliferation inhibition | AID 648 | viability, % at 10 µM (by protocol) | 86,000 tested, 1.1% active | HUVEC proliferation, CellTiter-Glo luminescence, 72 h; hits give low values;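 active = viability at or below 30%; inactive = viability above 30%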;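 also: 100% = median luminescence of DMSO-only cell control wells on each plate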
Lung fibro prol: blocks proliferation of human lung fibroblasts | viability, % at 10 µM | AID 719 | LL 47 human lung fibroblast viability, ATP luminescence; hits give low values | 85,000 tested, 1.1% active;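 active = viability at or below 50% in the single dose screen; inactive = viability above 50%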;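 also: compound exposure lasted 72 h before the ATP readout; 100% = median luminescence of untreated cell-only wells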
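Signal: luminescent ATP detection, CellTiter-Glo; assay system: LL 47 human lung fibroblasts; input: 1,150 cells/well; incubation: overnight cell rest, 72 h compound treatment at 37 °C; measure: % viability versus median cells-only luminescence; medium: IMEM growth medium with 15% fetal bovine serum; dosing: compound addition at 0.1% DMSO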
H69AR inhibit: blocks growth of human H69AR lung tumor cells; H69AR lung tumor viability, ATP luminescence, 72 h; hits give low values; AID 598; viability, % at 10 µM; 85,000 tested, 6% active;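 active = viability at or below 40%; inactive = viability above 40%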;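 also: multidrug resistant small cell line overexpressing MRP-1 efflux transporter; 100% = mean luminescence of untreated control wells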
bCat KO growth: beta-catenin-lacking colon tumor cell growth suppression; HCT116 beta-catenin knockout viability, CellTiter-Glo, 60 h; hits give low values; viability, % at 10 µM; 140,000 tested, 1.5% active;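 active = viability at or under a set limit, the compound median less 4 SD, cut at about 6% in these data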;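 also: 0% = Hyamine 1622 control at 20 µM and 100% = untreated cell control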
PTEN del growth: growth suppressors of cells with PTEN tumor suppressor deletion | HCT116 PTEN-null viability, CellTiter-Glo, 60 h; hits give low values | viability, % at 10 µM | AID 827 | 140,000 tested, 1.2% active;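 active = viability at or below a set limit, 4 SD under the median of all tested compounds, cut at about 3.7% in these data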;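 also: PTEN knockout HCT116 line with beta catenin targeted HCT116 as companion control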
The depositor's hits bear a star; . = no result shown.

SMILES | HUVEC prolif 384 | Lung fibro prol | H69AR inhibit | bCat KO growth | PTEN del growth
Nc1c(Br)cc2oc(-c3ccccc3)nc2c1Br | 83.5 | 81.3 | 22.1* | 68.0 | 73.7
O=C1C=C(Nc2ccc(O)cc2)CC(c2ccco2)C1 (stereo not drawn) | 64.1 | 80.0 | 26.2* | 38.5 | 31.8
CCOC(=O)C1C(C)=C(Nc2ccc(OC)cc2)C(=O)N1c1ccc(OC)cc1 (stereo not drawn) | . | . | . | 85.6 | 97.6
CCCCCCCOC(=O)C1=C(C)Nc2ncnn2C1c1cccs1 (stereo not drawn) | 62.7 | 76.8 | 82.4 | 60.2 | 74.4
C=CCn1c(=O)/c(=C/c2ccc(Cl)cc2)s/c1=C(/C#N)c1nnc2n1CCCCC2 | 67.7 | 82.5 | 22.2* | 48.3 | 45.5
N#Cc1ncc(-c2ccc3c(c2)OCCOCCOCCOCCOCCO3)nc1C#N | . | . | . | 3.8* | 2.8*
COc1cc(CNCCc2ccc(S(N)(=O)=O)cc2)ccc1OCc1ccc(Cl)cc1 | . | . | . | 0.6* | 0.6*
CCOC(=O)COc1ccc(S(=O)(=O)Nc2cccc(SC)c2)cc1 | 13.7* | 47.0* | 105.5 | 92.1 | 87.0
Cc1ccc(S(=O)(=O)N(C)C)cc1NC(=O)CSc1ncc(C(F)(F)F)cc1Cl | . | . | . | 1.3* | 90.8
COc1ccc(-c2nc(=S)[nH][nH]2)cc1 | 97.6 | 99.9 | 77.4 | 91.1 | 94.4
Cc1ccccc1N1C(=O)CC(Sc2nnc(-c3ccccc3)o2)C1=O (stereo not drawn) | 85.3 | 45.9* | 1.8* | 83.6 | 96.9
Cc1ccc(-c2nn(-c3ccccc3)cc2/C=N/NC(=O)CSc2nnc(C)n2-c2ccccc2)cc1 | . | . | . | 3.6* | 3.4*
Cc1sc2nc(CN3CCCC3)nc(N3CCN(S(=O)(=O)c4cccs4)CC3)c2c1C | 6.4* | 69.8 | 66.9 | 33.5 | 38.7
CC(C)Cn1[nH]c2c3c(ccc2c1=O)C(=O)c1ccccc1C3=O | . | . | . | 65.2 | 58.1
COc1ccccc1N(CC(=O)NC(C)C)S(=O)(=O)c1cccs1 | . | . | . | 90.6 | 92.1
Cc1ccc(NC(=S)N2CCN(c3ncccn3)CC2)c(C)c1 | . | . | . | 86.0 | 105.7
Cc1cc(C)c2c(N=NN3CCOCC3)[nH]nc2n1 | . | . | . | 107.8 | 96.5
Cc1ccc(C(=O)CC2(O)C(=O)N(Cc3ccccc3Cl)c3ccccc32)o1 (stereo not drawn) | 81.9 | 89.1 | 18.5* | 22.9 | 14.4
COc1cc(C)c(C(C)C)cc1S(=O)(=O)n1cnc(C)c1 | 42.9 | 55.9 | 33.7* | 24.2 | 28.2
CCCC(=O)OCCNc1cc(SCCC(=O)OC)c2nonc2c1[N+](=O)[O-] | . | . | . | 87.4 | 95.2
C=CCn1c(SCC(=O)Nc2ccc(C(=O)OCC)cc2)nnc1-c1sc(N)nc1C | 98.8 | 101.3 | 39.5* | 78.9 | 88.3
COCCCNC(=O)c1ccc2c(=O)n(Cc3ccc4c(c3)OCO4)c(=S)[nH]c2c1 | 22.3* | 113.1 | 57.5 | 83.1 | 78.8
Cc1ccc(OCC(=O)N/N=C/c2cccn2C)cc1 | 96.8 | 104.8 | 103.0 | 96.5 | 98.5
CC1(C)CC(=O)C2=C(C1)N(c1ccccc1)C(N)=C(C#N)C2c1cccnc1 (stereo not drawn) | 92.6 | 86.2 | 35.5* | 92.5 | 84.9
O=C(COc1ccc(S(=O)(=O)N2CCCCC2)cc1)NCc1cccnc1 | 95.2 | 104.6 | 89.0 | 115.5 | 98.2
SMILES | HUVEC prolif 384 | Lung fibro prol | H69AR inhibit | bCat KO growth | PTEN del growth
CC(NC(=O)COC(=O)/C=C/c1cccc(C(F)(F)F)c1)c1ccccc1 (stereo not drawn) | . | . | . | 106.1 | 102.5
C#CCSc1nsc(SCC#C)c1C#N | . | . | . | 2.7* | 5.3
Cc1cccc(-n2nnc(C(=O)NC3CCCc4ccccc43)c2N)c1 (stereo not drawn) | 67.1 | 93.5 | 19.2* | 64.2 | 57.0
CC(=O)OCCCNc1cc(Sc2ccc(Cl)cc2)c2nonc2c1[N+](=O)[O-] | . | . | . | 1.5* | 1.6*
CCN(c1cccc(C)c1)S(=O)(=O)c1ccc2c(c1)CCN2C(C)=O | 70.8 | 70.2 | 28.6* | 39.6 | 34.8
CCn1ncc(Br)c1C(=O)Nc1ccc(C(=O)OC(C)C)cc1 | 103.6 | 110.3 | 100.4 | 97.1 | 91.3
CCCOc1ccccc1NC(=O)/C=C/C(N)=O | 86.1 | 59.5 | 2.1* | 101.0 | 105.5
CN(C1CCCCC1)S(=O)(=O)Cc1ccccc1 | 93.8 | 102.9 | 91.7 | 95.5 | 96.6
Cc1cc(NC(=O)CSc2nc(C(C)C)nc3ccccc23)no1 | 73.4 | 75.2 | 14.2* | 26.3 | 27.5
COc1ccccc1CNC(=O)CSc1nc(N)c(C#N)c(-c2cccs2)c1C#N | 86.8 | 94.1 | 57.3 | 80.7 | 85.4
Nc1c(C(=O)NCc2ccco2)c2nc3ccccc3nc2n1CCc1ccc(F)cc1 | 34.0 | 82.6 | 4.0* | 28.4 | 26.1
N#CC1=C(N)Oc2cc(N)ccc2C1c1ccc(F)cc1 (stereo not drawn) | 63.2 | 91.0 | 14.3* | 72.4 | 64.1
CC(C)OC(=O)c1nnc(Cc2ccc(F)cc2)o1 | 101.5 | 98.5 | 106.3 | 100.6 | 100.7
Cc1ccc(-n2sc3ccccc3c2=O)cc1S(=O)(=O)N1CCCCC1 | 74.4 | 49.0* | 1.5* | 55.8 | 34.2
CCCCNC(=O)CSc1nc2ccccc2c(=O)n1CC1COc2ccccc2O1 (stereo not drawn) | 86.3 | 100.4 | 27.2* | 66.8 | 70.0
CCOc1cccc(-c2nnc3sc(-c4cccs4)nn23)c1 | 91.8 | 92.4 | 33.3* | 103.8 | 105.3
COc1ccc(NC(=O)c2c3c(nc4ccccc24)CCC3)cc1S(=O)(=O)N1CCOCC1 | . | . | . | 81.8 | 90.5
CCn1cc(C(=O)Nc2nnc(C)s2)c(=O)c2cc(F)c(N3CCN(C(=O)c4ccco4)CC3)cc21 | 103.3 | 112.2 | 86.9 | . | .
Cc1onc(C(=O)N2CCC(C(N)=O)CC2)c1-c1ccccc1Cl | 99.9 | 101.2 | 91.2 | 96.2 | 95.7
CCc1ccc(Nc2nnc(SCC(=O)Nc3cccnc3Cl)s2)cc1 | . | . | . | 80.8 | 79.0
CCOC(=O)/C(=C\c1cccnc1)C(=O)c1cc(C(C)=O)c(Nc2ccccc2)s1 | 4.1* | 19.1* | 1.8* | 2.2* | 2.2*
O=C1[C@@H]2[C@@H]3C[C@@H]([C@H]4ON=C(c5ccc(OCc6ccccc6)cc5)[C@@H]34)[C@@H]2C(=O)N1c1ccc2c(c1)OCO2 | . | . | . | 82.9 | 85.7
CCOC(=O)c1ccccc1NC(=O)CSc1ccccc1 | 103.3 | 86.3 | 96.3 | 92.6 | 89.2
COc1ccc(CNC(=O)C(c2ccc(C)o2)N(Cc2cccs2)C(=O)Cc2cccs2)cc1 (stereo not drawn) | 71.0 | 96.0 | 23.7* | 66.3 | 52.4
O=C(CCCCn1c(=O)c2ccccc2n(Cc2ccc(F)cc2)c1=O)NCc1ccco1 | 55.8 | 70.4 | 22.4* | 12.8 | 12.9
O=S(=O)(Nc1cc2nc3ccccc3nc2n1Cc1ccccc1)c1ccc(Cl)cc1 | . | . | . | 86.0 | 76.0

Bioassay records as filed in PubChem BioAssay.
